Paper PMC3304490 (Biochemical Journal, 2012)
Values joined by “and” are separate entries in the source; they are usually repeats but may differ in a detail not shown here. Equal entries are not always repeated. Where two headings read alike, the source gives them in different places. One block for each compound: values may come before it.

Columns and labels:
[1] = biological target: CR5 (DxDDD) domain of LRP (Homo sapiens, UniProt Q07954); experiment: Tryptophan fluorescence titration of amino acid ligands with CR5 domain; type: binding; conditions: for ΔG^u: unitary free energy
In short: (§1)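 Each CR domain (1–3 μM) was titrated at 298 K in buffer with 1 mM Ca2+ and 0.1% PEG 8000: 20 mM Mes at pH 5.5 or 20 mM Tris/HCl at pH 7.4, with NaCl set to the target ionic strength. Tryptophan emission (λex 280 nm) was read at the wavelength of maximal change and averaged over 120 s, with blank and dilution correction. Kd came from a non-linear single-site fit, using the protonated ligand fraction.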

[2] = cited from earlier work
[3] = biological target: CR8 (DxDxD) domain of LRP (Homo sapiens, UniProt Q07954); experiment: Tryptophan fluorescence titration of amino acid ligands with CR8 domain; type: binding; conditions: for slope of Debye–Hückel plot (−zA×zB): ionic-strength-dependence of binding; for ΔG^u: unitary free energy; for fold weaker Kd than lysine methyl ester: pH 5.5, I=0.02
[4] = biological target: CR3 (DxDxD) domain of LRP (Homo sapiens, UniProt Q07954); experiment: Tryptophan fluorescence titration of amino acid ligands with CR3 domain; type: binding; conditions: for ΔG^u: unitary free energy
In short: as §1

[5] = biological target: D1085A (DxxxD) CR8 variant (Homo sapiens, UniProt Q07954, D1085A); experiment: Tryptophan fluorescence titration of amino acid ligands with CR8 variant D1085A; type: binding; conditions: for Kd: I=0.02, pH 5.5, 298 K; for ΔG^u: unitary free energy
In short: as §1

[6] = tested on: cluster II CR domains of LRP; experiment: Fluorescence titrations, summary statements across several CR domains; type: binding
In short: as §1

[7] = pKa values used for correction of ligand concentration; type: physicochemical; conditions: pH 5.5
[8] = physiological ionic strength, binding favoured at pH 7.4
[9] = CR3, CR5 and CR8, I=0.02, both pH values
[10] = irrespective of ionic strength or pH, results not shown
[11] = Table 3, pH 7.4, ionic strength not given

Sequence of CR3 (DxDxD) domain of LRP (Q07954 852-892 limits assumed): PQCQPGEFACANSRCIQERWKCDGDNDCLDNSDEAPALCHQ
Sequence of CR5 (DxDDD) domain of LRP (Q07954 934-973 limits assumed): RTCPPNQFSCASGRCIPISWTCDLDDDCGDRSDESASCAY
Sequence of CR8 (DxDxD) domain of LRP (Q07954 1060-1099 limits assumed): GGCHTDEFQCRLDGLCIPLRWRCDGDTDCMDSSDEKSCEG
Sequence of D1085A (DxxxD) CR8 variant (Q07954 1060-1099 D1085A limits assumed): as the sequence (Q07954 1060-1099 limits assumed) above, with D26A counted along it

Compound: COC(=O)[C@@H](N)Cc1c[nH]cn1 [Histidine methyl ester]
ΔG° ([1]; Table 3, pH 5.5): -19.9 kJ/mol | pKa ([2]; side chain (imidazole)): 5.33 | ΔG° ([3]; Table 3, pH 5.5): -20.2 kJ/mol | fraction of the imidazole protonated [7]: ~ 40% | ΔG° ([4]; Table 3, pH 5.5): -16.7 kJ/mol | ΔG° ([5]; Table 3, pH 5.5): -13.3 kJ/mol | ΔΔG° compared with lysine methyl ester ([6]; four domains, pH 5.5 and low ionic strength): 0.6 to 2 kJ/mol

Compound: COC(=O)[C@H](C)N [Alanine methyl ester]
Kd [1]: 4100 ± 240 µM | ΔG° ([1]; Table 3, pH 5.5): -13.6 kJ/mol | fold weaker Kd than lysine methyl ester ([1]; pH 5.5): 23 fold | Kd [3]: 4900 ± 250 µM | ΔG° ([3]; Table 3, pH 5.5): -13.2 kJ/mol | fold weaker Kd than lysine methyl ester [3]: 28 fold | ΔΔG° compared with lysine methyl ester ([6]; CR5 and CR8): 7.8 to 8.3 kJ/mol

Compound: Aspartate methyl ester
ΔG° ([1]; Table 3, pH 5.5): -7.0 kJ/mol | ΔG° ([1]; Table 3, pH 7.4): -6.8 kJ/mol | Kd [1, 11]: 63000 ± 5000 µM | ΔG° ([3]; Table 3, pH 5.5): -6.3 kJ/mol | ΔG° ([3]; Table 3, pH 7.4): -5.3 kJ/mol | ΔG° ([4]; Table 3, pH 5.5): -6.2 kJ/mol | ΔG° ([4]; Table 3, pH 7.4): -6.7 kJ/mol | Kd [4, 11]: 66000 ± 11000 µM | fold weaker Kd of D1085A variant than of CR8 [5]: ~ 3 fold | ΔG° ([5]; Table 3, pH 5.5): -3.6 kJ/mol | ΔG° ([5]; Table 3, pH 7.4): -3.3 kJ/mol | fold weaker Kd than lysine methyl ester ([6]; Table 3 domains): 65–450 fold | ΔΔG° compared with lysine methyl ester ([6]; Table 3 domains): 10.3 to 15.2 kJ/mol | perturbation of CR domain tryptophan fluorescence in presence of EDTA ([6]; titrations repeated with EDTA to remove Ca^2+, results not shown): no perturbation

Compound: COC(=O)[C@@H](N)CCCN=C(N)N [Arginine methyl ester]
ΔG° ([1]; I=0.02, pH 5.5): -20.2 kJ/mol | Kd ([1]; I=0.02, pH 5.5, 298 K): 290 ± 10 µM | ΔG° ([1]; I=0.02, pH 7.4): -18.5 kJ/mol | ΔG° ([1]; I=0.17, pH 5.5): -17.5 kJ/mol | Kd ([1]; I=0.17, pH 5.5, 298 K): 840 ± 50 µM | ΔG° ([1]; I=0.17, pH 7.4): -17.8 kJ/mol | difference in ΔG° between pH 5.5 and 7.4 [1, 8]: 0.3 kJ/mol | ΔG^u ([1]; I=0.02, pH 5.5): -30.1 kJ/mol | ΔG^u ([1]; I=0.02, pH 7.4): -28.3 kJ/mol | ΔG^u ([1]; I=0.17, pH 5.5): -27.4 kJ/mol | ΔG^u ([1]; I=0.17, pH 7.4): -27.7 kJ/mol | ΔG° ([3]; I=0.02, pH 5.5): -21.0 kJ/mol | Kd ([3]; I=0.02, pH 5.5, 298 K): 210 ± 10 µM | ΔG° ([3]; I=0.02, pH 7.4): -19.6 kJ/mol | ΔG° ([3]; I=0.17, pH 5.5): -17.7 kJ/mol | Kd ([3]; I=0.17, pH 5.5, 298 K): 780 ± 10 µM | ΔG° ([3]; I=0.17, pH 7.4): -18.5 kJ/mol | ΔG^u ([3]; I=0.02, pH 5.5): -30.9 kJ/mol | ΔG^u ([3]; I=0.02, pH 7.4): -29.5 kJ/mol | ΔG^u ([3]; I=0.17, pH 5.5): -27.6 kJ/mol | ΔG^u ([3]; I=0.17, pH 7.4): -28.4 kJ/mol | ΔG° ([4]; I=0.02, pH 5.5): -18.1 kJ/mol | Kd ([4]; I=0.02, pH 5.5, 298 K): 680 ± 70 µM | ΔG° ([4]; I=0.02, pH 7.4): -17.8 kJ/mol | ΔG° ([4]; I=0.17, pH 5.5): -15.3 kJ/mol | Kd ([4]; I=0.17, pH 5.5, 298 K): 2090 ± 160 µM | ΔG° ([4]; I=0.17, pH 7.4): -17.7 kJ/mol | ΔG^u ([4]; I=0.02, pH 5.5): -28.0 kJ/mol | ΔG^u ([4]; I=0.02, pH 7.4): -27.7 kJ/mol | ΔG^u ([4]; I=0.17, pH 5.5): -25.2 kJ/mol | ΔG^u ([4]; I=0.17, pH 7.4): -27.6 kJ/mol | ΔG° ([5]; I=0.02, pH 5.5): -14.6 kJ/mol | Kd [5]: 2800 ± 110 µM | ΔG° ([5]; I=0.02, pH 7.4): -13.1 kJ/mol | ΔG^u ([5]; I=0.02, pH 5.5): -24.5 kJ/mol | ΔG^u ([5]; I=0.02, pH 7.4): -23.0 kJ/mol

More lines, main results first:

ΔG° ([1]; I=0.02, pH 5.5): -21.4 kJ/mol | Kd ([1]; I=0.02, pH 5.5, 298 K): 180 ± 10 µM | ΔG° ([1]; I=0.02, pH 7.4): -20.3 kJ/mol | ΔG° ([1]; I=0.17, pH 5.5): -18.4 kJ/mol | Kd ([1]; I=0.17, pH 5.5, 298 K): 600 ± 40 µM | ΔG° ([1]; I=0.17, pH 7.4): -19.4 kJ/mol | ΔG^u ([1]; I=0.02, pH 5.5): -31.2 kJ/mol | ΔG^u ([1]; I=0.02, pH 7.4): -30.2 kJ/mol | ΔG^u ([1]; I=0.17, pH 5.5): -28.3 kJ/mol | ΔG^u ([1]; I=0.17, pH 7.4): -29.3 kJ/mol | ΔG° ([3]; 298 K, pH 7.4, I=0.17, from interpolated Kd): -19.5 kJ/mol | ΔG° ([3]; I=0.02, pH 5.5): -21.5 kJ/mol | Kd ([3]; I=0.02, pH 5.5, 298 K): 170 ± 10 µM | ΔG° ([3]; I=0.02, pH 7.4): -21.4 kJ/mol | ΔG° ([3]; I=0.17, pH 5.5): -18.5 kJ/mol | Kd ([3]; I=0.17, pH 5.5, 298 K): 570 ± 20 µM | ΔG° ([3]; I=0.17, pH 7.4): -19.7 kJ/mol | blue shift of CR8 tryptophan fluorescence ([3]; at saturation (Figure 2)): approximately 7 nm | slope of Debye–Hückel plot (−zA×zB) ([3]; pH 5.5): 2.2 | maximum quench of CR8 fluorescence at saturation ([3]; pH 7.4, I=0.17, 294 K (Figure 2)): 66% | ΔS° ([3]; pH 7.4, I=0.17, van't Hoff analysis): 29 J·K^−1·mol^−1 | slope of Debye–Hückel plot (−zA×zB) ([3]; pH 7.4): 1.5 and 1.53 | ΔG ([3]; physiological conditions of 310 K and I=0.17, pH 7.4): -19.1 kJ/mol | Kd ([3]; read-out: interpolated Kd, 298 K, pH 7.4, I=0.17, from van't Hoff plot): 380 µM | ΔG^u ([3]; I=0.02, pH 5.5): -31.4 kJ/mol | ΔG^u ([3]; I=0.02, pH 7.4): -31.2 kJ/mol | ΔG^u ([3]; I=0.17, pH 5.5): -28.4 kJ/mol | ΔG^u ([3]; I=0.17, pH 7.4): -29.6 kJ/mol | ΔH° ([3]; van't Hoff plot 279–310 K, pH 7.4, I=0.17): -10.7 kJ/mol | ΔG° ([4]; I=0.02, pH 5.5): -18.7 kJ/mol | Kd ([4]; I=0.02, pH 5.5, 298 K): 530 ± 50 µM | ΔG° ([4]; I=0.02, pH 7.4): -20.8 kJ/mol | ΔG° ([4]; I=0.17, pH 5.5): -16.7 kJ/mol | Kd ([4]; I=0.17, pH 5.5, 298 K): 1190 ± 110 µM | ΔG° ([4]; I=0.17, pH 7.4): -19.6 kJ/mol | difference in ΔG° between pH 5.5 and 7.4 [4, 8]: 2.9 kJ/mol | ΔG^u ([4]; I=0.02, pH 5.5): -28.6 kJ/mol | ΔG^u ([4]; I=0.02, pH 7.4): -30.7 kJ/mol | ΔG^u ([4]; I=0.17, pH 5.5): -26.6 kJ/mol | ΔG^u ([4]; I=0.17, pH 7.4): -29.5 kJ/mol | Kd of D1085A, fold higher than for N^α-acetyl-lysine methyl ester [5]: ~ 3 fold | ΔG° ([5]; I=0.02, pH 5.5): -13.9 kJ/mol | Kd [5]: 3700 ± 130 µM | ΔG° ([5]; I=0.02, pH 7.4): -13.7 kJ/mol | fold decrease of Kd compared with N^α-acetyl-lysine methyl ester ([5]; pH 5.5 and I=0.02): less than 4 fold | ΔG^u ([5]; I=0.02, pH 5.5): -23.8 kJ/mol | ΔG^u ([5]; I=0.02, pH 7.4): -23.6 kJ/mol | fold reduction in Kd compared with N^α-acetyl-lysine methyl ester [6, 9]: 5–18 fold
Compound: COC(=O)[C@@H](N)CCCCN [Lysine methyl ester]
pKa ([2]; α-amino group): 7.2 | increase in ΔG° compared with N^α-acetyl-lysine methyl ester [6, 9]: 4.3 to 7.2 kJ/mol

binding affinity compared with lysine methyl ester [1, 10]: negligible difference | binding affinity compared with lysine methyl ester [3, 10]: negligible difference | binding affinity compared with lysine methyl ester [4, 10]: negligible difference
Compound: CCOC(=O)[C@@H](N)CCCCN [lysine ethyl ester]

ΔG° ([1]; I=0.02, pH 5.5): -15.7 kJ/mol | Kd ([1]; I=0.02, pH 5.5, 298 K): 1800 ± 160 µM | ΔG° ([1]; I=0.02, pH 7.4): -15.9 kJ/mol | ΔG° ([1]; I=0.17, pH 5.5): -15.0 kJ/mol | Kd ([1]; I=0.17, pH 5.5, 298 K): 2300 ± 490 µM | ΔG° ([1]; I=0.17, pH 7.4): -14.8 kJ/mol | ΔG° ([3]; I=0.02, pH 5.5): -14.3 kJ/mol | Kd ([3]; I=0.02, pH 5.5, 298 K): 3100 ± 440 µM | ΔG° ([3]; I=0.02, pH 7.4): -15.7 kJ/mol | ΔG° ([3]; I=0.17, pH 5.5): -14.7 kJ/mol | Kd ([3]; I=0.17, pH 5.5, 298 K): 2600 ± 280 µM | ΔG° ([3]; I=0.17, pH 7.4): -14.3 kJ/mol | ΔG° ([4]; I=0.02, pH 5.5): -14.5 kJ/mol | Kd ([4]; I=0.02, pH 5.5, 298 K): 2900 ± 120 µM | ΔG° ([4]; I=0.02, pH 7.4): -15.5 kJ/mol | ΔG° ([4]; I=0.17, pH 5.5): -14.5 kJ/mol | Kd ([4]; I=0.17, pH 5.5, 298 K): 2900 ± 280 µM | ΔG° ([4]; I=0.17, pH 7.4): -14.9 kJ/mol | ΔG° ([5]; I=0.02, pH 5.5): -10.8 kJ/mol | Kd [5]: 12800 ± 2000 µM | ΔG° ([5]; I=0.02, pH 7.4): -10.8 kJ/mol | loss of binding energy for D1085A ([5]; compared with domains with central aspartate): 3.5 to 5.1 kJ/mol
Compound: COC(=O)[C@H](CCCCN)NC(C)=O [N^α-acetyl-lysine methyl ester]
range of ΔG° values ([6]; CR3, CR5 and CR8, two ionic strengths, pH 5.5 and 7.4): -15.9 to -14.3 kJ/mol

Kd [3]: 1050 µM | fold weaker Kd than lysine methyl ester [3]: 6 fold
Compound: NCCCC[C@H](N)C(=O)O [unmodified lysine, lysine]
